From ChEMBL document CHEMBL5724801, “EUbOPEN Chemogenomics Library - Multiplex” (2024)
“And” between values parts separate entries of the source, which are not always exact repeats. Equal entries are not always repeated.

Test system: U2OS
Assay: Multiplex assay against U2OS
Type: toxicity, cell-based
Conditions: human, 12 h, 1 µM, compound concentration 1 uM
Procedure, shortened: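 Values for tubulin, mitochondrial-mass and membrane-permeability phenotypes are per cents of cells with healthy nuclei. These cells were identified by CellPathfinder machine-learning gating of live cells that had been stained at seeding with Hoechst33342, BioTracker Green Microtubule Cytoskeleton Dye, MitoTracker Red and Annexin V Alexa Fluor 680 and imaged on a CQ1 microscope at 37°C and 5% CO2 after compound addition. The gating first set Hoechst high-intensity objects apart from normal cells, then split normal cells into healthy, pyknosed or fragmented nuclei, and pyknosed cells into mitotic or apoptotic.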

Structure (SMILES)	Population Apoptotic (%)	Population Fragmented Nuclei (%)	Population Healthy Nuclei (%)	Population Hoechst High Intensity Objects (%)	Population Membrane Permeable-Phenotype (%)	Population Mitochondria Different-Phenotype (%)	Population Mitotic Cells (%)	Population Normal (%)	Population Pyknosed Nuclei (%)	Population Tubulin-Different-Phenotype (%)
CC[C@H](Nc1ncnc2[nH]cnc12)c1nc2cccc(F)c2c(=O)n1-c1ccccc1 [IDELALISIB]	50% and 55%	1.02% and 4.85%	88.24% and 85.44%	0%	1.45% and 1.7%	0.29% and 7.39%	50% and 45%	100%	10.74% and 9.71%	3.19% and 1.14%
CSCC[C@H](NC=O)C(=O)N[C@@H](CC(C)C)C(=O)N[C@@H](Cc1ccccc1)C(=O)O	73% and 100%	29% and 17%	75%	–	–	4% and 3%	–	–	–	–
S=C(NCCCc1c[nH]cn1)NCCCN(Cc1ccc(Cl)c(Cl)c1)c1ccc(Br)cn1	75% and 80%	27% and 20%	63% and 68%	2% and 3%	13% and 6%	2% and 9%	25% and 20%	97% and 96%	9% and 11%	6% and 1%
CC(C)c1ccc(/C=N/NC(=O)c2ccc(O)cc2)cc1	41.67% and 26.09%	0.58% and 4.67%	88.92% and 80%	0%	2.62% and 5.83%	0% and 12.5%	58.33% and 73.91%	100%	10.5% and 15.33%	1.64% and 1.67%

Same assay, conditions: human, 12 h, 1 µM, compound concentration 1 uM

Structure (SMILES)	Total Cell Count
CC[C@H](Nc1ncnc2[nH]cnc12)c1nc2cccc(F)c2c(=O)n1-c1ccccc1 [IDELALISIB]	391 and 206
CSCC[C@H](NC=O)C(=O)N[C@@H](CC(C)C)C(=O)N[C@@H](Cc1ccccc1)C(=O)O	254 and 135
S=C(NCCCc1c[nH]cn1)NCCCN(Cc1ccc(Cl)c(Cl)c1)c1ccc(Br)cn1	228 and 93
CC(C)c1ccc(/C=N/NC(=O)c2ccc(O)cc2)cc1	343 and 150

Same assay, conditions: human, 12 h, 10 µM, compound concentration 10 uM

Structure (SMILES)	Population Apoptotic (%)	Population Fragmented Nuclei (%)	Population Healthy Nuclei (%)	Population Hoechst High Intensity Objects (%)	Population Membrane Permeable-Phenotype (%)	Population Mitotic Cells (%)	Population Normal (%)	Population Pyknosed Nuclei (%)	Total Cell Count	Population Mitochondria Different-Phenotype (%)
CC[C@H](Nc1ncnc2[nH]cnc12)c1nc2cccc(F)c2c(=O)n1-c1ccccc1 [IDELALISIB]	33.33% and 37.5%	1.17% and 2.76%	86.55% and 75.17%	0%	10.47% and 14.68%	66.67% and 62.5%	100%	12.28% and 22.07%	342 and 145	–
CSCC[C@H](NC=O)C(=O)N[C@@H](CC(C)C)C(=O)N[C@@H](Cc1ccccc1)C(=O)O	69% and 90%	23% and 16%	70% and 74%	–	4%	30%	–	–	202 and 123	1% and 2%
S=C(NCCCc1c[nH]cn1)NCCCN(Cc1ccc(Cl)c(Cl)c1)c1ccc(Br)cn1	66% and 58%	27% and 24%	46%	6% and 0%	86% and 84%	33% and 41%	93% and 100%	26% and 29%	220 and 82	26% and 60%
CC(C)c1ccc(/C=N/NC(=O)c2ccc(O)cc2)cc1	32.5% and 45%	1.02% and 0%	88.75% and 85.4%	0%	2.88% and 2.56%	67.5% and 55%	100%	10.23% and 14.6%	391 and 137	0% and 5.98%

Same assay, conditions: human, 12 h, 10 µM, compound concentration 10 uM

Structure (SMILES)	Population Tubulin-Different-Phenotype (%)
S=C(NCCCc1c[nH]cn1)NCCCN(Cc1ccc(Cl)c(Cl)c1)c1ccc(Br)cn1	83% and 89%
CC(C)c1ccc(/C=N/NC(=O)c2ccc(O)cc2)cc1	2.59% and 0%

Same assay, conditions: human, 24 h, 1 µM, compound concentration 1 uM

Structure (SMILES)	Population Apoptotic (%)	Population Fragmented Nuclei (%)	Population Healthy Nuclei (%)	Population Hoechst High Intensity Objects (%)	Population Membrane Permeable-Phenotype (%)	Population Mitochondria Different-Phenotype (%)	Population Mitotic Cells (%)	Population Normal (%)	Population Pyknosed Nuclei (%)	Population Tubulin-Different-Phenotype (%)
CC[C@H](Nc1ncnc2[nH]cnc12)c1nc2cccc(F)c2c(=O)n1-c1ccccc1 [IDELALISIB]	46.94% and 30.77%	1.87% and 2.83%	88.97% and 86.64%	0% and 0.4%	0.84% and 2.34%	0.21% and 5.14%	53.06% and 69.23%	100% and 99.6%	9.16% and 10.53%	1.68% and 0.47%
CSCC[C@H](NC=O)C(=O)N[C@@H](CC(C)C)C(=O)N[C@@H](Cc1ccccc1)C(=O)O	91% and 90%	24% and 17%	75%	–	–	3% and 0%	8%	–	–	–
S=C(NCCCc1c[nH]cn1)NCCCN(Cc1ccc(Cl)c(Cl)c1)c1ccc(Br)cn1	81% and 100%	22% and 30%	69% and 65%	3% and 1%	11% and 7%	3% and 5%	18% and 0%	96% and 98%	8% and 4%	9% and 3%
CC(C)c1ccc(/C=N/NC(=O)c2ccc(O)cc2)cc1	30.95% and 46.15%	2.35% and 1.61%	88.68% and 84.41%	0%	1.69% and 3.18%	0.48% and 8.92%	69.05% and 53.85%	100%	8.97% and 13.98%	1.69% and 0.64%

Same assay, conditions: human, 24 h, 1 µM, compound concentration 1 uM

Structure (SMILES)	Total Cell Count
CC[C@H](Nc1ncnc2[nH]cnc12)c1nc2cccc(F)c2c(=O)n1-c1ccccc1 [IDELALISIB]	535 and 248
CSCC[C@H](NC=O)C(=O)N[C@@H](CC(C)C)C(=O)N[C@@H](Cc1ccccc1)C(=O)O	288 and 147
S=C(NCCCc1c[nH]cn1)NCCCN(Cc1ccc(Cl)c(Cl)c1)c1ccc(Br)cn1	285 and 125
CC(C)c1ccc(/C=N/NC(=O)c2ccc(O)cc2)cc1	468 and 186

Same assay, conditions: human, 24 h, 10 µM, compound concentration 10 uM

Structure (SMILES)	Population Apoptotic (%)	Population Fragmented Nuclei (%)	Population Healthy Nuclei (%)	Population Hoechst High Intensity Objects (%)	Population Membrane Permeable-Phenotype (%)	Population Mitotic Cells (%)	Population Normal (%)	Population Pyknosed Nuclei (%)	Population Tubulin-Different-Phenotype (%)	Total Cell Count
CC[C@H](Nc1ncnc2[nH]cnc12)c1nc2cccc(F)c2c(=O)n1-c1ccccc1 [IDELALISIB]	44.64% and 41.38%	2.79% and 2.6%	84.19% and 78.57%	0%	7.73% and 14.88%	55.36% and 58.62%	100%	13.02% and 18.83%	12.15% and 4.13%	430 and 154
CSCC[C@H](NC=O)C(=O)N[C@@H](CC(C)C)C(=O)N[C@@H](Cc1ccccc1)C(=O)O	76% and 100%	23% and 19%	68% and 70%	–	8%	23% and 0%	–	–	–	247 and 147
S=C(NCCCc1c[nH]cn1)NCCCN(Cc1ccc(Cl)c(Cl)c1)c1ccc(Br)cn1	62% and 60%	33% and 29%	38% and 40%	5% and 2%	59% and 77%	37% and 39%	94% and 97%	28% and 29%	54% and 64%	227 and 79
CC(C)c1ccc(/C=N/NC(=O)c2ccc(O)cc2)cc1	51.02% and 50%	1.12% and 2.26%	89.72% and 86.44%	0%	1.88% and 2.61%	48.98% and 50%	100%	9.16% and 11.3%	1.25% and 0%	–

Same assay, conditions: human, 24 h, 10 µM, compound concentration 10 uM

Structure (SMILES)	Population Mitochondria Different-Phenotype (%)
CSCC[C@H](NC=O)C(=O)N[C@@H](CC(C)C)C(=O)N[C@@H](Cc1ccccc1)C(=O)O	1% and 2%
S=C(NCCCc1c[nH]cn1)NCCCN(Cc1ccc(Cl)c(Cl)c1)c1ccc(Br)cn1	17% and 32%
CC(C)c1ccc(/C=N/NC(=O)c2ccc(O)cc2)cc1	0% and 3.92%

Same assay, conditions: human, 48 h, 1 µM, compound concentration 1 uM

Structure (SMILES)	Population Apoptotic (%)	Population Fragmented Nuclei (%)	Population Healthy Nuclei (%)	Population Hoechst High Intensity Objects (%)	Population Membrane Permeable-Phenotype (%)	Population Mitochondria Different-Phenotype (%)	Population Mitotic Cells (%)	Population Normal (%)	Population Pyknosed Nuclei (%)	Population Tubulin-Different-Phenotype (%)
CC[C@H](Nc1ncnc2[nH]cnc12)c1nc2cccc(F)c2c(=O)n1-c1ccccc1 [IDELALISIB]	46.67% and 39.53%	2.53% and 4.9%	87.97% and 84.56%	0%	0.84% and 3.48%	0.12% and 3.48%	53.33% and 60.47%	100%	9.49% and 10.54%	1.08% and 1.16%
CSCC[C@H](NC=O)C(=O)N[C@@H](CC(C)C)C(=O)N[C@@H](Cc1ccccc1)C(=O)O	–	16% and 18%	75% and 68%	–	4%	3% and 1%	–	–	–	–
S=C(NCCCc1c[nH]cn1)NCCCN(Cc1ccc(Cl)c(Cl)c1)c1ccc(Br)cn1	83% and 87%	17% and 28%	74% and 60%	1% and 0%	5%	3%	16% and 12%	98% and 99%	7% and 11%	2% and 3%
CC(C)c1ccc(/C=N/NC(=O)c2ccc(O)cc2)cc1	38.46% and 51.11%	2.73% and 1.73%	87.74% and 85.3%	0.1% and 0%	0.6% and 3.04%	0.12% and 6.42%	61.54% and 48.89%	99.9% and 100%	9.54% and 12.97%	0.6% and 1.35%

Same assay, conditions: human, 48 h, 1 µM, compound concentration 1 uM

Structure (SMILES)	Total Cell Count
CC[C@H](Nc1ncnc2[nH]cnc12)c1nc2cccc(F)c2c(=O)n1-c1ccccc1 [IDELALISIB]	948 and 408
CSCC[C@H](NC=O)C(=O)N[C@@H](CC(C)C)C(=O)N[C@@H](Cc1ccccc1)C(=O)O	411 and 202
S=C(NCCCc1c[nH]cn1)NCCCN(Cc1ccc(Cl)c(Cl)c1)c1ccc(Br)cn1	409 and 211
CC(C)c1ccc(/C=N/NC(=O)c2ccc(O)cc2)cc1	955 and 347

Same assay, conditions: human, 48 h, 10 µM, compound concentration 10 uM

Structure (SMILES)	Population Apoptotic (%)	Population Fragmented Nuclei (%)	Population Healthy Nuclei (%)	Population Hoechst High Intensity Objects (%)	Population Membrane Permeable-Phenotype (%)	Population Mitotic Cells (%)	Population Normal (%)	Population Pyknosed Nuclei (%)	Population Tubulin-Different-Phenotype (%)	Population Mitochondria Different-Phenotype (%)
CC[C@H](Nc1ncnc2[nH]cnc12)c1nc2cccc(F)c2c(=O)n1-c1ccccc1 [IDELALISIB]	55.68% and 62.86%	2.47% and 5.05%	84.72% and 78.9%	0%	3.78% and 8.72%	44.32% and 37.14%	100%	12.81% and 16.06%	5.33% and 5.23%	–
CSCC[C@H](NC=O)C(=O)N[C@@H](CC(C)C)C(=O)N[C@@H](Cc1ccccc1)C(=O)O	90% and 100%	20% and 53%	70% and 25%	–	–	9% and 0%	–	–	–	–
S=C(NCCCc1c[nH]cn1)NCCCN(Cc1ccc(Cl)c(Cl)c1)c1ccc(Br)cn1	70% and 73%	43% and 50%	8% and 15%	21% and 15%	46% and 57%	29% and 26%	78% and 84%	47% and 33%	26% and 57%	20% and 42%
CC(C)c1ccc(/C=N/NC(=O)c2ccc(O)cc2)cc1	46.51% and 53.12%	4.03% and 1.37%	87.3% and 87.67%	0%	1.15% and 3.52%	53.49% and 46.88%	100%	8.67% and 10.96%	1.39% and 0%	0% and 5.47%

Same assay, conditions: human, 48 h, 10 µM, compound concentration 10 uM

Structure (SMILES)	Total Cell Count
S=C(NCCCc1c[nH]cn1)NCCCN(Cc1ccc(Cl)c(Cl)c1)c1ccc(Br)cn1	230 and 105
